In ChEMBL document CHEMBL5058577, “EUbOPEN Chemogenomics Library 2 (Multiplex)” (2022):

Test system: Fibroblast
Test: Multiplex assay against human fibroblast
Format: toxicity, cell-based
Outline: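 At seeding, live cells were stained with Hoechst33342, BioTracker Green Microtubule Cytoskeleton Dye, MitoTracker Red and Annexin V Alexa Fluor 680. After compound addition they were imaged on a CQ1 microscope at 37°C and 5% CO2, and CellPathfinder machine-learning gating sorted them into Hoechst high-intensity objects or normal cells, with normal cells further split into healthy, pyknosed or fragmented nuclei and pyknosed cells into mitotic or apoptotic. Tubulin, mitochondrial-mass and membrane-permeability phenotypes are given as per cents of cells with healthy nuclei.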

[1] = 12 h, 1 µM, compound concentration 1 uM, replicate 1
[2] = 12 h, 1 µM, compound concentration 1 uM, replicate 2
[3] = 12 h, 10 µM, compound concentration 10 uM, replicate 1
[4] = 12 h, 10 µM, compound concentration 10 uM, replicate 2
[5] = 24 h, 1 µM, compound concentration 1 uM, replicate 1
[6] = 24 h, 1 µM, compound concentration 1 uM, replicate 2
[7] = 24 h, 10 µM, compound concentration 10 uM, replicate 1
[8] = 24 h, 10 µM, compound concentration 10 uM, replicate 2
[9] = 48 h, 1 µM, compound concentration 1 uM, replicate 1
[10] = 48 h, 1 µM, compound concentration 1 uM, replicate 2
[11] = 48 h, 10 µM, compound concentration 10 uM, replicate 1
[12] = 48 h, 10 µM, compound concentration 10 uM, replicate 2

SMILES: Cc1cc(-c2ccc3c(c2)CC[C@H]3N2CC3(CCN(C(=O)Cc4cn5cc(C)sc5n4)CC3)C2)ncn1 [PF-5190457]
- Population Apoptotic (%) [1]: 29%
- Population Fragmented Nuclei (%) [1]: 16%
- Population Healthy Nuclei (%) [1]: 71%
- Population Hoechst High Intensity Objects (%) [1]: 4%
- Population Membrane Permeable-Phenotype (%) [1]: 1%
- Population Mitochondria Different-Phenotype (%) [1]: 5%
- Population Mitotic Cells (%) [1]: 70%
- Population Normal (%) [1]: 96%
- Population Pyknosed Nuclei (%) [1]: 11%
- Population Tubulin-Different-Phenotype (%) [1]: 24%
- Total Cell Count [1]: 150
- Population Apoptotic (%) [2]: 30%
- Population Fragmented Nuclei (%) [2]: 18%
- Population Healthy Nuclei (%) [2]: 46%
- Population Membrane Permeable-Phenotype (%) [2]: 9%
- Population Mitochondria Different-Phenotype (%) [2]: 0%
- Population Normal (%) [2]: 95%
- Population Pyknosed Nuclei (%) [2]: 34%
- Population Tubulin-Different-Phenotype (%) [2]: 48%
- Total Cell Count [2]: 121
- Population Apoptotic (%) [3]: 36%
- Population Fragmented Nuclei (%) [3]: 17%
- Population Healthy Nuclei (%) [3]: 63%
- Population Hoechst High Intensity Objects (%) [3]: 4%
- Population Membrane Permeable-Phenotype (%) [3]: 1%
- Population Mitochondria Different-Phenotype (%) [3]: 5%
- Population Mitotic Cells (%) [3]: 63%
- Population Normal (%) [3]: 95%
- Population Pyknosed Nuclei (%) [3]: 18%
- Population Tubulin-Different-Phenotype (%) [3]: 38%
- Total Cell Count [3]: 186
- Population Apoptotic (%) [4]: 45%
- Population Fragmented Nuclei (%) [4]: 20%
- Population Healthy Nuclei (%) [4]: 55%
- Population Hoechst High Intensity Objects (%) [4]: 1%
- Population Membrane Permeable-Phenotype (%) [4]: 6%
- Population Mitochondria Different-Phenotype (%) [4]: 4%
- Population Mitotic Cells (%) [4]: 54%
- Population Normal (%) [4]: 98%
- Population Pyknosed Nuclei (%) [4]: 24%
- Population Tubulin-Different-Phenotype (%) [4]: 56%
- Total Cell Count [4]: 138
- Population Apoptotic (%) [5]: 54%
- Population Fragmented Nuclei (%) [5]: 19%
- Population Healthy Nuclei (%) [5]: 72%
- Population Hoechst High Intensity Objects (%) [5]: 2%
- Population Membrane Permeable-Phenotype (%) [5]: 1%
- Population Mitochondria Different-Phenotype (%) [5]: 4%
- Population Mitotic Cells (%) [5]: 45%
- Population Normal (%) [5]: 97%
- Population Pyknosed Nuclei (%) [5]: 7%
- Population Tubulin-Different-Phenotype (%) [5]: 26%
- Total Cell Count [5]: 141
- Population Apoptotic (%) [6]: 15%
- Population Fragmented Nuclei (%) [6]: 23%
- Population Healthy Nuclei (%) [6]: 43%
- Population Hoechst High Intensity Objects (%) [6]: 3%
- Population Membrane Permeable-Phenotype (%) [6]: 5%
- Population Mitochondria Different-Phenotype (%) [6]: 5%
- Population Mitotic Cells (%) [6]: 84%
- Population Normal (%) [6]: 96%
- Population Pyknosed Nuclei (%) [6]: 32%
- Population Tubulin-Different-Phenotype (%) [6]: 54%
- Total Cell Count [6]: 126
- Population Apoptotic (%) [7]: 44%
- Population Fragmented Nuclei (%) [7]: 19%
- Population Healthy Nuclei (%) [7]: 64%
- Population Hoechst High Intensity Objects (%) [7]: 3%
- Population Membrane Permeable-Phenotype (%) [7]: 0%
- Population Mitochondria Different-Phenotype (%) [7]: 6%
- Population Mitotic Cells (%) [7]: 55%
- Population Normal (%) [7]: 96%
- Population Pyknosed Nuclei (%) [7]: 16%
- Population Tubulin-Different-Phenotype (%) [7]: 37%
- Total Cell Count [7]: 180
- Population Apoptotic (%) [8]: 53%
- Population Fragmented Nuclei (%) [8]: 25%
- Population Healthy Nuclei (%) [8]: 49%
- Population Hoechst High Intensity Objects (%) [8]: 5%
- Population Membrane Permeable-Phenotype (%) [8]: 1%
- Population Mitochondria Different-Phenotype (%) [8]: 7%
- Population Mitotic Cells (%) [8]: 46%
- Population Normal (%) [8]: 94%
- Population Pyknosed Nuclei (%) [8]: 25%
- Population Tubulin-Different-Phenotype (%) [8]: 60%
- Total Cell Count [8]: 134
- Population Apoptotic (%) [9]: 78%
- Population Fragmented Nuclei (%) [9]: 30%
- Population Healthy Nuclei (%) [9]: 59%
- Population Hoechst High Intensity Objects (%) [9]: 6%
- Population Membrane Permeable-Phenotype (%) [9]: 2%
- Population Mitochondria Different-Phenotype (%) [9]: 2%
- Population Mitotic Cells (%) [9]: 21%
- Population Normal (%) [9]: 93%
- Population Pyknosed Nuclei (%) [9]: 9%
- Population Tubulin-Different-Phenotype (%) [9]: 23%
- Total Cell Count [9]: 157
- Population Apoptotic (%) [10]: 34%
- Population Fragmented Nuclei (%) [10]: 32%
- Population Healthy Nuclei (%) [10]: 47%
- Population Hoechst High Intensity Objects (%) [10]: 2%
- Population Membrane Permeable-Phenotype (%) [10]: 14%
- Population Mitochondria Different-Phenotype (%) [10]: 6%
- Population Mitotic Cells (%) [10]: 65%
- Population Normal (%) [10]: 97%
- Population Pyknosed Nuclei (%) [10]: 20%
- Population Tubulin-Different-Phenotype (%) [10]: 68%
- Total Cell Count [10]: 132
- Population Apoptotic (%) [11]: 63%
- Population Fragmented Nuclei (%) [11]: 22%
- Population Healthy Nuclei (%) [11]: 66%
- Population Hoechst High Intensity Objects (%) [11]: 6%
- Population Membrane Permeable-Phenotype (%) [11]: 0%
- Population Mitochondria Different-Phenotype (%) [11]: 12%
- Population Mitotic Cells (%) [11]: 36%
- Population Normal (%) [11]: 93%
- Population Pyknosed Nuclei (%) [11]: 10%
- Population Tubulin-Different-Phenotype (%) [11]: 37%
- Total Cell Count [11]: 192
- Population Apoptotic (%) [12]: 62%
- Population Fragmented Nuclei (%) [12]: 30%
- Population Healthy Nuclei (%) [12]: 51%
- Population Hoechst High Intensity Objects (%) [12]: 1%
- Population Membrane Permeable-Phenotype (%) [12]: 5%
- Population Mitochondria Different-Phenotype (%) [12]: 14%
- Population Mitotic Cells (%) [12]: 37%
- Population Normal (%) [12]: 98%
- Population Pyknosed Nuclei (%) [12]: 18%
- Population Tubulin-Different-Phenotype (%) [12]: 64%
- Total Cell Count [12]: 135
